Most compounds without a hit are left out; they make up all but 1.2% or so of the library.
procasp7 counter – counter-screen: procaspase-7 (human) activation; P55210; recombinant procaspase-7, Ac-DEVD-pNA absorbance 405 nm; D23A/D198A/D206A triple mutant, cannot self-cleave; scale: DMSO 0, 5 µM enzyme 100; activation, % at 8.5 µM; 330,000 tested, 0.093% active; AID 463210;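 active = percent activation above the screen-wide mean plus 3 SD, cut at about 25% in these data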
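buffer or medium = Zinc-free HEPES/NaCl buffer, pH 7.4 | material = Procaspase-7 triple mutant (PC-7 D3A) | input = 2 µM procaspase-7 mutant as dispensed | signal = Epi-absorbance of released pNA at 405 nm, two timepoints | timing = 1 h preincubation, 2 h reaction | replicates = singlicate compound testing | evaluation = % activation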
Hep lipid drop – hepatic lipid droplet formation modulation; AML12 mouse hepatocytes, oleate lipid droplets, BODIPY imaging; inhibition, % at 6.5 µM; 240,000 tested, 0.4% active; AID 1656;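 active = lipid droplet intensity inhibited by at least 50%, with more than 500 cells counted; inconclusive = wells with under 300 cells, treated as cytotoxic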
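Test system: AML12 mouse liver cells; schedule: overnight exposure; technique: high-content imaging of BODIPY-stained droplets and DAPI nuclei; read-out: % inhibition of corrected integrated BODIPY droplet signal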
Rce1 inhib – inhibitors of yeast Ras-converting enzyme. Q03530. yeast membranes, quenched prenylated peptide cleavage fluorescence. calls only. 290,000 tested, 0.27% active. AID 2563;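 active = fall in fluorescence gain of 50% or more versus controls, with final raw signal at or below 3038400; inconclusive = same 50% fall but final raw signal above 3038400; inactive = fall in fluorescence gain under 50%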;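 note: plate controls were neutral control wells for no effect and wells lacking membranes for full effect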
proCasp3 act – procaspase-3 (human) activation; P42574; AID 463141; 330,000 tested, 0.11% active; activation, % at 8.5 µM; recombinant procaspase-3 D3A, Ac-DEVD-pNA absorbance 405 nm;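 active = activation above the mean of all tested compounds plus 3 SD, cut at about 21% in these data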;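 note: 0% = DMSO alone and 100% = DMSO wells spiked with extra 5 µM PC-3 D3A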
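Compound: 8.5 µM single point, 0.8% DMSO / Material: Autoprocessing-dead procaspase-3 D3A mutant enzyme / Timing: 1 h preincubation plus 2 h reaction at 25 °C / Medium: Zinc-free HEPES/NaCl buffer with 0.01% Triton X-100 at pH 7.4 / Technique: 405 nm absorbance of p-nitroaniline, reads at 0 and 120 min / Repeats: one well per compound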
pCIP destab – p/CIP protein destabilization | F442A p/CIP-EGFP cells, EGFP fluorescence, 16 h | decrease of EGFP signal, % at 10 µM | 290,000 tested, 0.01% active;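 active = EGFP signal decrease of at least 30% at 10 µM or well 3 SD below plate mean, unless failing retest; inactive = the rest, including hits failing retest or dose response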
GAA850 FXN act – activators of GAA850 frataxin (FXN) promoter; HEK293 lucGAA850 FXN promoter luciferase reporter, 24 h; percent of 10 µM SAHA response; activation, % at 6 µM; 360,000 tested, 0.56% active; AID 540364;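 active = activation above the average of all compounds screened plus 3 SD, cutoff fixed separately per campaign, cut at about 7.5% in these data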;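 note: 0% = DMSO wells and 100% = 10 µM SAHA wells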
PC3 D3A act – counter-screen: procaspase-3 (human) activation | recombinant PC-3 D3A, Ac-DEVD-pNA absorbance 405 nm; aspartates 9, 28, 175 changed to alanine; 100% = enzyme control | 290 tested, under 10 active | activation, % at 8.5 µM | shares compounds with procasp7 counter | AID 493114;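 active = mean percent activation across triplicates above a set limit taken from the earlier primary procaspase-3 screen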;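 note: 0% = DMSO wells and 100% = DMSO wells with 5 µM added PC-3 D3A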
PC7 dual conf – activates human procaspase-7, confirming dual procaspase activators. shares compounds with procasp7 counter. recombinant procaspase-7, Ac-DEVD-pNA absorbance 405 nm; D23A/D198A/D206A mutant that cannot self-cleave. activation, % at 8.5 µM. 290 tested, under 10 active. AID 493115;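 active = mean activation above a set limit carried over from the earlier primary screen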;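 note: 0% = DMSO only and 100% = DMSO with added 5 µM PC-7 enzyme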
The depositor's hits bear a star; i = inactive; ? = inconclusive; nt = no result given.

SMILES	procasp7 counter	Hep lipid drop	Rce1 inhib	proCasp3 act	pCIP destab	GAA850 FXN act	PC3 D3A act	PC7 dual conf
CCOC(=O)c1cc2c(nc1N)CCCC2	3	-15	i	-1	11	4	nt	nt
COc1ccc(S(=O)(=O)Nc2noc3ccccc23)cc1OC	4	8	i	4	-2	0	nt	nt
COc1cc(CNC(=O)c2cc(-c3ccc(F)cc3OC)n[nH]2)cc(OC)c1	nt	nt	nt	nt	nt	0	nt	nt
C=CCNC1=C(Cl)C(=O)N(c2cccc(Cl)c2Cl)C1=O	32*	nt	i	6	-1	-1	9	5
C[C@@H]1C(c2cccc(Cl)c2)=NN(c2ccc(Br)cc2)[C@H]1C(=O)N1CCOC1=O	29*	nt	nt	22*	nt	-2	-30	-36
COc1ccccc1[C@H]1C(c2ccccc2)=NN(c2ccccc2)[C@@H]1CO	50*	nt	nt	25*	nt	1	-28	-36
CCCN(C(=O)CSCC(=O)Nc1cccc(C)c1)c1c(N)n(Cc2ccccc2)c(=O)[nH]c1=O	-12	29	i	2	-10	1	nt	nt
CCn1c(=NC(=O)C2COc3ccccc3O2)sc2c(OC)ccc(OC)c21 (centres undefined)	36*	-22	i	6	-5	4	2	2
COc1ccc(C2CC(c3ccc(C(F)(F)F)cc3)=NN2c2ccc(S(N)(=O)=O)cc2)cc1 (centres undefined)	28*	nt	nt	23*	nt	0	-31	-36
Cc1c(Cc2ccccc2)c(=O)oc2cc(O)cc(O)c12	26*	18	i	21	-3	0	-28	-34
CCOc1ccc(C(=O)OCC(=O)NCc2ccccc2)cc1OCC	-2	nt	nt	9	nt	3	nt	nt
NS(=O)(=O)c1ccc(N2N=C(c3ccccc3)CC2c2ccccc2)cc1 (centres undefined)	63*	12	?	37*	-7	5	-28	-35
CCN1C(=O)/C(=C/C=C2/SCCN2C)SC1=S	-10	nt	i	-1	-151	1	nt	nt
COc1ccc(Oc2c(C(F)(F)F)oc3cc(OCC(=O)O)ccc3c2=O)cc1	16	-1	i	-3	-2	3	nt	nt
COc1cccc2sc3cc(C#CC4(O)CCCCC4)ccc3c(=O)c12	-9	nt	nt	-5	nt	5	nt	nt
CCOc1ccc(N=CC2=C(O)CC(c3ccco3)CC2=O)cc1 (centres undefined)	54*	-18	i	38*	-8	-2	19	13
Cc1cc(C)c(C#N)c(OCC(=O)c2ccc(Br)cc2)n1	46*	nt	i	4	3	0	-5	-3
COc1cc(C(=O)O[C@H]2C/C(C)=C/CC[C@]3(C)O[C@@H]3C(O)C2C(C)C)cc(OC)c1OC (some centres undefined)	-9	-20	i	5	2	-8	nt	nt
C=CCOc1ccc(C2C(C#N)=C(N)N(Nc3ccccc3)C3=C2C(=O)CC(C)(C)C3)cc1OC (centres undefined)	35*	nt	i	19	3	-3	-4	-6
CSc1ccc(CN2CCC2(C)C(=O)Nc2ccc3c(c2)OCO3)cc1 (centres undefined)	nt	nt	nt	nt	nt	1	nt	nt
COc1ccc(Cl)c2sc(N(CCN(C)C)C(=O)CCS(=O)(=O)c3ccc(C)cc3)nc12	-6	nt	i	-13	nt	1	nt	nt
Cc1ccc(-c2cc(-c3ccc(F)cc3)nc(N)c2C#N)o1	50*	9	i	42*	-10	3	-29	-34
O=C(NCCCN1CCOCC1)c1cccc(S(=O)(=O)N2CCc3ccccc32)c1	nt	nt	nt	nt	nt	-1	nt	nt
NS(=O)(=O)c1ccc(N2N=C(c3ccccc3)CC2c2ccc(Br)cc2)cc1 (centres undefined)	nt	nt	nt	nt	nt	-2	nt	nt
CCCCCCNc1cc2n(c(=O)n1)CCc1cc(OC)c(OC)cc1-2	2	nt	nt	-6	-18	5	nt	nt
SMILES	procasp7 counter	Hep lipid drop	Rce1 inhib	proCasp3 act	pCIP destab	GAA850 FXN act	PC3 D3A act	PC7 dual conf
COc1ccc(-c2cc(C(=O)OC3CCOC3=O)c3ccccc3n2)cc1 (centres undefined)	28*	0	i	26*	7	-2	18	12
O=c1[nH]c(N/N=C/c2ccc(O)cc2)nc2ccccc12	34*	-6	i	27*	-2	3	-2	-1
CCNC(=O)C1(C)CCCN(C(=O)c2ccc3c(c2)C(C)(C)CCC3(C)C)C1 (centres undefined)	nt	nt	nt	nt	nt	0	nt	nt
C[C@@H]1C(c2cccc(Cl)c2)=NN(c2ccccc2)[C@H]1C(=O)N1CCOC1=O	30*	nt	nt	7	nt	-1	-30	-36
N#Cc1cc2cc3c(cc2nc1N1CCCCC1)OCCO3	38*	nt	i	19	-2	3	-28	-36
COc1ccc(-c2cc3nc(-c4ccccc4)cc(N4CCC5(CC4)OCCO5)n3n2)cc1	36*	nt	i	23*	-7	2	-28	-36
CCC(C)Sc1ccc(-c2nc3ccc(C)cn3c2NCc2ccccc2)cc1OC (centres undefined)	21	nt	i	10	nt	-1	nt	nt
CCOC(=O)C[C@@H](C#N)NC(=O)[C@@H]1CCCN1C(=O)[C@@H](NC(=O)c1ccc(N)c(Cl)c1)C(C)(C)C	nt	nt	nt	nt	nt	-4	nt	nt
COCCCNCCCCOc1ccc(OCc2ccccc2)cc1	-6	-14	i	-1	-9	4	nt	nt
NC(=O)c1nsc(C(=O)N(c2ccccc2F)C(C(=O)NCc2ccc(F)cc2)c2ccc(O)cc2)c1N (centres undefined)	28*	-52	i	-26	-4	-8	-28	-35
CN(C)c1ccc(-c2nn3c(-c4ccccc4Cl)nnc3s2)cc1	34*	nt	i	-3	-25	1	-29	-35
COc1ccc(Nc2oc(-c3cccs3)nc2C#N)cc1	53*	nt	i	16	14	5	-30	-30
CCN(Cc1ccccc1)c1ccc(/C=N/NC(=S)NC(C)C)cc1	30*	-1	i	23*	9	1	0	2

Screens deposited in PubChem by several laboratories.
